Consider four molecules from article PMC9085298 (RSC Advances, 2018).

In brackets after ≈: the same amount, converted by molar mass.

The nature of one data set: MTS cytotoxicity assay. Particulars: human, HepDES19 cells (hepatoblastoma cells). Type of data set: cell-based. The gist of the method:
(§1)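 HepDES19 cells seeded at 1.0 × 10^4/well in DMEM with 10% FBS, 1% penicillin/streptomycin, 1% nonessential amino acids and 1% glutamine. Test compound in medium (1% DMSO final) added 48 h after plating, triplicate per concentration. After 72 h, MTS added for 90 min; absorbance at 490 nm. CC50 is 50% viability loss versus untreated cells, from a variable-slope log[inhibitor]–response fit.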
In general terms: Tetrazolium assays rely on reduction of a dye to a coloured formazan, in cell work by metabolically active cells.

Data set [1] concerns Pseudomonas aeruginosa (ATCC 27853). The data set can be described thus: MIC80 by broth microdilution. Format: cell-based. The settings on record: concentration inhibiting growth ≥80% vs vehicle; 16–24 h, 35 °C. In a few lines:
(§2)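 CLSI broth microdilution in cation-adjusted Mueller–Hinton II broth with a 1.5-fold test-compound dilution series. Overnight culture adjusted to 5 × 10^5 CFU mL−1 final. Incubated 16–24 h at 35 °C ± 2 °C, then growth read by absorbance (OD600). MIC80 is the concentration giving ≥80% growth inhibition versus vehicle-treated cultures. Each value is the average of at least two independent determinations.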
In general terms: Dilution methods test growth across graded concentrations, often in twofold steps.

Data set [2] relates to Staphylococcus aureus (ATCC 29213). The data set can be described thus: MIC80 by broth microdilution. Format: cell-based. The settings on record: for MIC80: Staphylococcus aureus, ATCC29213, read-out: Bacteria MIC80 S. aureus (29213); for Bacteria MIC80 S. aureus (29213): concentration inhibiting growth ≥80% vs vehicle, 16–24 h, 35 °C. In a few lines: as §2
Data set [3] deals with Acinetobacter baumannii (from a patient). The data set can be described thus: MIC80 by broth microdilution. Format: cell-based. The settings on record: for MIC80: Acinetobacter baumannii, read-out: Bacteria MIC80 A. baumannii (from a patient). The gist of the method:
as §2

The subject of data set [4] is Escherichia coli (ATCC 35218). The data set can be described thus: MIC80 by broth microdilution. Type of data set: cell-based. The settings on record: for MIC80: Escherichia coli, ATCC35218, read-out: Bacteria MIC80 E. coli (35218). In a few lines:
as §2

Data set [5] is described as follows: Neutral red cytotoxicity assay. Type of data set: cell-based. Particulars: human, HepDES19 cells (hepatoblastoma cells). The gist of the method: (§3)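 HepDES19 cells seeded at 1.0 × 10^4/well in DMEM with 10% FBS, 1% penicillin/streptomycin, 1% nonessential amino acids and 1% glutamine. Test compound (1% DMSO final) added 48 h after plating, triplicate per concentration, and incubated 72 h. Viability measured by neutral red uptake. CC50 is 50% inhibition versus vehicle control, from a 4-variable slope fit of log-transformed data.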

Data set [6] concerns HepDES19 cells. The data set can be described thus: MTS cytotoxicity assay. The settings on record: read-out: CC50 (MTS); HepDES19 cells, 72 h, mitochondrial function. Format: cell-based. In a few lines: as §1
Data set [7] concerns C. neoformans var grubii, KN99 (serotype A, MATα). The data set can be described thus: Inhibition of C. neoformans growth. Type of data set: cell-based, Cryptococcus neoformans. In a few lines:
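Test compound 0.19–50 μM, 48 h at 35 °C, density read at OD650. Growth expressed as % of DMSO-only cells. MIC80 is the minimal concentration inhibiting 80% growth versus vehicle. Triplicates; average of ≥2 independent assays.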

Data set [8] relates to HepDES19 cells. The data set can be described thus: Neutral red cytotoxicity assay. Type of data set: cell-based. Particulars: read-out: CC50 (neutral red); HepDES19 cells, 72 h, lysosomal function. In a few lines: as §3
Setting [9] is: concentration inhibiting growth ≥80% vs vehicle, 16–24 h, 35 °C.

Take `Cc1ccc(S(=O)(=O)Oc2cccc(C(C)C)cc2=O)cc1` [Compound 8, 6-(1-Methylethyl)-2-[[(4-methylphenyl)sulfonyl]oxy]-2,4,6-cycloheptatrien-1-one]: the 50% cytotoxic concentration (CC50) (commonly the concentration giving 50% cytotoxicity) at 72 h in “MTS cytotoxicity assay” was found to be 33.6 µM; in [5], 31.8 µM. The “Bacteria MIC80 P. aeruginosa (27853)” value in data set [1] was more than 100 µM. Also, the MIC80 in data set [2], in data set [3] and in data set [4] was more than 100 µM throughout. In data set [2], the “Bacteria MIC80 S. aureus (29213)” value is more than 100 µM. For the same molecule, the “Bacteria MIC80 A. baumannii (from a patient)” value in data set [3] (setting [9]) is more than 100 µM. Besides, the “Bacteria MIC80 E. coli (35218)” value in data set [4] (setting [9]) was more than 100 µM.

As to `Cc1ccc(S(=O)(=O)Oc2cc(C(C)C)cccc2=O)cc1` [Compound 9, 4-(1-Methylethyl)-2-[[(4-methylphenyl)sulfonyl]oxy]-2,4,6-cycloheptatrien-1-one], the CC50 at 72 h in the data set “MTS cytotoxicity assay” amounted to 34.2 µM; in data set [5], 19.5 µM. The MIC80 (commonly an inhibitory concentration at the 80% level, which refers to growth in some studies and to a panel of isolates in others) was 8.8 µM (≈ 2.8 µg/mL) in data set [2], more than 100 µM in data set [3] and more than 100 µM in data set [4]. Besides, the “fold increase in antibacterial activity against S. aureus” value in data set [2] (relative to natural product 2) stood at 8 fold.

“7-Hydroxy-3-isopropylcyclohepta-2,4,5-triene-1-thione [Compound 11]”: the CC50 stood at 64.2 µM in the data set with HepDES19 cells [6] and 30.4 µM in the data set on HepDES19 cells [8]. Also, the “Bacteria MIC80 S. aureus (29213)” value in data set [2] was 16 µM. Further, the “C. neoformans MIC80” value in [7] (minimal concentration inhibiting 80% of growth, 48 h, 35 °C, YNB-02 + 1% DMSO) was 24 µM.

Take `CC(C)c1cccc(=S)c(O)c1` [Compound 10, 2-Hydroxy-4-isopropylcyclohepta-2,4,6-triene-1-thione]: the cytotoxic concentration (CC50) at 72 h in the data set “MTS cytotoxicity assay” was 95 µM; in [5] it was 39.7 µM. Further, the MIC80 in data set [2], in data set [3] and in data set [4] was more than 100 µM in each case. Further, in data set [7] (relative to hydroxy tropolone 2), the “fold less activity against C. neoformans” value is more than 2 fold.
